Values joined by “and” are separate entries in the source; they are usually repeats but may differ in a detail not shown here. Equal values may be shown once. “Also recorded” adds a separate entry of the source.
Experiments:
[1] = Population pharmacokinetic; format: in vivo, human
Procedure, shortened: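 Pooled plasma data from a phase I/II study in ALK+ or ROS1+ NSCLC (10–200 mg oral q.d. or 35–100 mg b.i.d.) plus six healthy-participant studies (100 mg oral doses; one study 50 mg i.v.). Nonlinear mixed effects, FOCEI; central/peripheral volumes, first-order ka, F; clearance time-varying from single-dose CLI to steady-state CLMX via induction rate constant; exponential between-subject effects; covariates include rabeprazole co-administration on ka and F.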

CYP3A and UGT1A4 = conditions: cited from earlier work
[2] = cited from earlier work
[3] = cited from earlier work; remark: listed apart in the source
[4] = bootstrap mean, 1,000 resampled datasets
[5] = high BWT 91.3 kg (90th percentile), final PopPK model prediction
[6] = highest possible exposure at 100 mg q.d.: BWT 50 kg, BALB 3.2 mg/dL, no PPI use
[7] = low BWT 50 kg (10th percentile), final PopPK model prediction
[8] = lowest possible exposure at 100 mg q.d.: BWT 91.3 kg, BALB 4.6 mg/dL, PPI use
[9] = healthy volunteers, study B7461008

## C[C@H]1Oc2cc(cnc2N)-c2c(nn(C)c2C#N)CN(C)C(=O)c2ccc(F)cc21 [lorlatinib]
[1]; 10 mg q.d. lorlatinib
  lower CL (initial and time-varying induced) compared with 100 mg q.d.: 12.4%
[1]; 200 mg q.d. lorlatinib
  higher CL (initial and time-varying induced) compared with 100 mg q.d.: 13.8%
[1]; PPI use
  decrease in ka relative to a typical patient without PPI use: 67.5%
[1]; [4]
  θ CLMX: 14.584 L/h
  θ D1: 1.149 h
  θ F: 0.764
  θ IND: 0.027
  θ PPI on ka: −0.664
  θ Q: 22.491 L/h
  θ V2: 120.618 L
  θ V3: 156.640 L
  θ ka: 3.128 h⁻¹
  ωFωCL: -0.005
  ωV2ωV3: −0.017
  ω^2 F: 0.023
  ω^2 V2: 0.085
  ω^2 V3: 0.099
  ω^2 ka: 2.345
[1]; final PopPK model
  increase in CL with every unit of BALB over 4 mg/dL: 6.68%
[1]; final PopPK model estimate
  θ BALB on CL (covariate effect of baseline albumin): 0.067
  θ D1, zero-order duration of absorption: 1.15 h and 1.148 h
  θ PPI on ka (covariate effect of proton pump inhibitor use): –0.675
  θ TDOSE on CL (covariate effect of total daily dose): 0.001
  θ WNCL on CL (covariate effect of standardized creatinine clearance): 0.235
  ωFωCL (IIV covariance): -0.006
  ωV2ωV3 (IIV covariance): −0.017
  ω^2 F (IIV): 0.022
  ω^2 V2 (IIV): 0.086
  ω^2 V3 (IIV): 0.101
  ω^2 ka (IIV): 2.329
[1]; final PopPK model estimate, no PPI use
  θ ka, first-order absorption rate constant: 3.1 h⁻¹ and 3.11 h⁻¹ and 3.113 h⁻¹
[1]; final PopPK model estimate, unit not given
  θ IND, rate constant of induction: 0.0199 and 0.020
[1]; high BALB 4.6 mg/dL (90th percentile)
  increase in CL compared with the typical patient (BALB 4 mg/dL): 4%
[1]; [5]
  increase in CL relative to the typical patient: 22%
  increase in V2 relative to the typical patient: 30.4%
[1]; [6]
  change in ka compared with a typical patient: unchanged
  decrease in CL compared with a typical patient: 26.5%
  decrease in V2 compared with a typical patient: 28.6%
[1]; human, plasma, oral
  bioavailability: 75.9%
[1]; [7]
  reduction in CL relative to a typical patient: 22.3%
  reduction in V2 relative to a typical patient: 28.6%
[1]; [8]
  decrease in ka compared with a typical patient: 67.5%
  increase in CL compared with a typical patient: 26.9%
  increase in V2 compared with a typical patient: 30.4%
CYP3A and UGT1A4
  metabolizing enzymes: metabolized primarily by cytochrome P450 (CYP)3A and UGT1A4, and to a lesser extent by CYP2C8, CYP2C19, CYP3A5, and UGT1A3
[2]
  effect of a high-fat meal on lorlatinib exposure: not to have a meaningful effect
[2]; [9]
  effect of PPI rabeprazole co-administration on lorlatinib AUCinf: no effect; also recorded: without changing
  reduction of lorlatinib Cmax by co-administration of the PPI rabeprazole: ~ 30% and 30%
[3]; 150 mg q.d., dose escalation portion of Study B7461001
  dose-limiting toxicities: dose‐limiting toxicities were seen
[3]; Study B7461001, noncompartmental analysis
  steady-state lorlatinib CL versus dose: increased with increasing dose
[3]; phase I portion of B7461001, multiple dosing
  levels of CYP3A4 activity (urine 6-beta-hydroxy-cortisol/cortisol and plasma 4-beta-hydroxy-cholesterol/cholesterol ratios): initially increased with time following multiple dosing
[3]; phase I portion of B7461001
  accumulation after multiple dosing: less than expected

Source: paper PMC7894400 (CPT: Pharmacometrics & Systems Pharmacology, 2021)
